Most compounds without a hit are left out; they make up all but 1.8% or so of the library.
M4 PAM = human M4 muscarinic receptor positive allosteric modulators, primary screen, CHO-K1 cells, Fluo-8 calcium fluorescence | 360,000 tested, 0.4% active | CHO-K1 hM4/Gqi5, ACh EC20; 0% = ACh EC20, 100% = maximal ACh | activation, % at 3 µM | Muscarinic acetylcholine receptor M4 (Homo sapiens), P08173;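 active = activation above its plate's cutoff, the mean activation of sample wells plus 3 SD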
M5 antag = human M5 muscarinic receptor antagonists, primary screen, CHO cells, Fluo-8 calcium fluorescence. CHO-hM5 cells, ACh EC80. inhibition, % at 3 µM. 360,000 tested, 0.59% active. AID 624040, 2012;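 active = inhibition above a per-plate cutoff, the mean of that plate's test compounds plus 3 SD, cut at about 27% in these data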;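 also: 0% = acetylcholine EC80 with DMSO and 100% = DMSO without agonist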
Target sequence (P08912 whole entry, looked up): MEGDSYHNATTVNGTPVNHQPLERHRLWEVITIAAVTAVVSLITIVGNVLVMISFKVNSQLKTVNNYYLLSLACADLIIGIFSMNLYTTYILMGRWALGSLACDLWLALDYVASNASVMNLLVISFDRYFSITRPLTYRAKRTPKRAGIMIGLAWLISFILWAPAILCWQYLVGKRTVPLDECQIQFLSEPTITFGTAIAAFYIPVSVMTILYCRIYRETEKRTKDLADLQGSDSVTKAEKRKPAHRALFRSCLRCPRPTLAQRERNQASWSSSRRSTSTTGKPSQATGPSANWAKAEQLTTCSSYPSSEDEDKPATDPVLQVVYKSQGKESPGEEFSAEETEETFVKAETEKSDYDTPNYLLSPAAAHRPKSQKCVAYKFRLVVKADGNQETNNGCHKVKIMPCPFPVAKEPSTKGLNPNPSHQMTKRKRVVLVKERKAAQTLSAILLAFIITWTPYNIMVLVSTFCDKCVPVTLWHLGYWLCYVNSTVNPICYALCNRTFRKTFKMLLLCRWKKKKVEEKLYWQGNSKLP
M5 PAM = human M5 muscarinic receptor positive allosteric modulators, primary screen, CHO-K1 cells, Fluo-8 calcium fluorescence; Muscarinic acetylcholine receptor M5 (Homo sapiens), P08912; CHO-K1 hM5, ACh EC20 PAM; 0% = ACh EC20, 100% = ACh EC100; activation, % at 3 µM; 360,000 tested, 0.3% active; AID 624038, 2012;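 active = activation above the run cutoff, the mean activation of all test compounds plus 3 SD, cut at about 18% in these data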
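Probe or stimulus: acetylcholine, EC20 level; Assay system: human M5 receptor in CHO-K1 cells; Schedule: compound preincubation 140 s before EC20 acetylcholine addition; Technique: intracellular calcium via Fluo-8 fluorescence; Dosing: single-point, 3 µM nominal; Read-out basis: percent activation from peak-over-basal fluorescence ratio, scaled EC20-to-EC100 acetylcholine; Repeats: one well per compound, no replicates.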
CHRM4 antagonist = human M4 muscarinic receptor antagonists, primary screen, CHO cells, Fluo-8 calcium fluorescence; Muscarinic acetylcholine receptor M4 (Homo sapiens), P08173; CHO-hM4 cells, ACh EC80; inhibition, % at 3 µM; 360,000 tested, 0.73% active; AID 624125, 2012;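 active = inhibition above its plate's cutoff, the mean inhibition of sample wells plus 3 SD, cut at about 27% in these data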;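 also: 0% = acetylcholine EC80 with DMSO and 100% = DMSO without agonist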
CHRM4 agonist = human M4 muscarinic receptor agonists, primary screen, CHO-K1 cells, Fluo-8 calcium fluorescence; CHO-K1 hM4/Gqi5; vehicle 0%, full acetylcholine response 100%; activation, % at 3 µM; 360,000 tested, 0.14% active; AID 624127, 2012;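 active = activation above the run mean over all test wells plus 3 SD, cut at about 32% in these data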;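 also: peak over basal fluorescence ratio per well then scaled between controls; 0% = DMSO wells and 100% = acetylcholine at EC100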
CHRM5 agonist = human M5 muscarinic receptor agonists, primary screen, CHO-K1 cells, Fluo-8 calcium fluorescence; activation, % at 3 µM; CHO-K1 hM5 cells; 0% DMSO wells, 100% maximal acetylcholine response; AID 624037, 2012; Muscarinic acetylcholine receptor M5 (Homo sapiens), P08912; 360,000 tested, 0.19% active;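 active = activation above the run's mean over test compounds plus 3 SD, cut at about 23% in these data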;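 also: signal is peak over basal fluorescence ratio across the kinetic read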
Numbers without * were called inactive.

SMILES	M4 PAM	M5 antag	M5 PAM	CHRM4 antagonist	CHRM4 agonist	CHRM5 agonist
CCOC(=O)C1(C(=O)OCC)CCN(S(=O)(=O)c2ccccc2)CC1	4	8	-3	-3	2	2
NC(=O)c1ccsc1NC(=O)COC(=O)Cc1cccc2ccccc12	-14	55*	-21	61*	22	8
CCCN(CCC)C(=O)c1ccc2c(c1)S(=O)(=O)c1ccccc1C2=O	0	30*	-9	2	3	-6
O=C(NNC1CC(=O)N(c2ccc(Br)cc2)C1=O)c1cccs1 (centres undefined)	16	-6	4	30*	2	3
Cn1nnc2cc(C(=O)Nc3ccccc3F)ccc21	3	14	-3	1	2	-2
COc1ccc(-c2cc(C(=O)N3CCN(c4ncccn4)CC3)c3ccccc3n2)c(OC)c1	-11	20	-17	16	11	4
C[C@H]1CN([C@@H](C)CO)C(=O)CCCn2cc(nn2)CO[C@@H]1CN(C)S(=O)(=O)c1ccc(Oc2ccccc2)cc1	9	-1	-2	-8	1	-1
CCOc1cc(C2NC(=O)NC(C)=C2C(=O)OCC2CCCCC2)ccc1O (centres undefined)	-3	29*	-14	0	3	-5
O=C(c1ccc2ccccc2n1)N1CCN(S(=O)(=O)c2ccccc2)CC1	0	7	-15	-8	7	-9
Cc1ccnc2nc(C(=O)OCC(=O)NC3CCCC(C)C3C)nn12 (centres undefined)	21*	5	-4	-9	2	1
COc1ccc2nc(-c3ccccc3)[nH]c(=O)c2c1	5	8	4	1	0	1
CCN(CC)CC#CCC(C)(c1ccccc1)c1ccccc1	-37	17	-21	63*	3	-12
O=C(CSc1ccc(-c2nc3ccccc3[nH]2)cn1)Nc1ccc(S(=O)(=O)NC2CC2)cc1	-21	14	-16	31*	9	-2
O=C(O)C1C2CCC(O2)C1C(=O)Nc1ccc(OC(F)F)cc1 (centres undefined)	3	-7	6	-20	1	-3
CC(=O)Nc1ccc(C=NN=C2c3ccccc3-c3ccccc32)cc1	18*	-9	11	4	2	3
CC1CCc2c(C(=O)Nc3cccc(-c4nn[nH]n4)c3)csc2C1 (centres undefined)	2	8	-4	5	0	-5
COc1ccc(-c2cn3cccnc3n2)cc1NS(=O)(=O)c1ccccc1	7	-4	-1	-8	2	-1
Brc1cccc(-c2nc3c4ccccc4ccn3c2Cc2ccccc2)c1	-8	-4	-6	5	0	1
O=C1NC[C@H](CC2CCCCC2)N(CCc2cc(C(F)(F)F)cc(C(F)(F)F)c2)C1=O	7	7	-1	-5	-1	-1
CCC(=O)Nc1cccc(NC(=O)CSc2nnc(C3CC3)n2C)c1	2	-7	36*	-13	1	4
NS(=O)(=O)c1ccc(S(=O)(=O)NCCc2ccccc2)cc1	-7	-3	0	12	1	-1
COc1cc(C)ccc1S(=O)(=O)N1CCN(C23CC4CC(CC(C4)C2)C3)CC1	-33	3	-20	89*	-2	-11
Cc1cc(C)c2c(N)c(C(=O)NN3CC(=O)N(c4ccccc4)CC3=O)sc2n1	6	12	-11	12	2	0
CCCCCCCCN1N=N[C@H]2[C@H]1[C@@H]1C[C@H]2N(C(=O)OC(C)(C)C)O1	-15	3	-10	31*	3	-3
